Experimental data as given in publication PMC8805511 (Bioorganic & medicinal chemistry letters, 2021).
Like-named read-outs stand apart in the source and are kept apart here.

Legend:
[1] = T1/2 in mouse liver microsome assays; format: in vitro ADME; settings: liver microsomes
In short: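 Test compound incubated with mouse liver microsomes at 37 °C. The amount of unmodified compound remaining was measured after 30 min as a single-point stability read. T1/2 (min) was calculated from these incubations. Dextromethorphan served as the positive control.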

tau = settings: cited from earlier work
[2] = mouse liver microsome stability, compound remaining after 30 minutes; format: in vitro ADME; settings: unmodified compound remaining after incubation with mouse liver microsomes for 30 minutes at 37 °C
[3] = mouse liver microsome assays; cited from earlier work
solubility = format: physicochemical; settings: excluded from further study
HeLaC3 cells = test: total tau; format: cell-based; settings: 24 h, Western blot

Compound: CCn1c(=O)/c(=C2\Sc3cccc(Cl)c3N2C)s/c1=C\c1ccccn1 [Compound 5]
- half-life [1]: ~20 min

Compound: CCn1c(=O)/c(=C2\Sc3ccc(Cl)cc3N2C)s/c1=C\c1ccccn1 [Compound 6]
- half-life [1]: ~20 min

Compound: YM-01
- concentration promoting tau degradation (tau): ~ 1 μM

Compound: CCn1c(=O)/c(=C2\Sc3ccccc3N2C)s/c1=C\c1ccccn1 [YM-08]
- Percentage at T30min [2]: below the limit of detection
- half-life [3]: less than three minutes

Compound: CCn1c(=O)/c(=C2\Sc3c(Cl)cccc3N2C)s/c1=C\c1ccncc1 [Compound 17]
- solubility (solubility): poor solubility

Compound: CCn1c(=O)/c(=C2\Sc3cccc(Cl)c3N2C)s/c1=C\c1ccncc1 [Compound 14]
- solubility (solubility): poor solubility

Compound: CCn1c(=O)/c(=C2\Sc3ccc(Cl)cc3N2C)s/c1=C\c1ccncc1 [Compound 15]
- cellular stress (levels of Hsp72 and Hsp90) (HeLaC3 cells): did not activate cellular stress

Compound: CCn1c(=O)/c(=C2\Sc3cc(Cl)ccc3N2C)s/c1=C\c1ccncc1 [Compound 16]
- half-life [1]: ~20 min
